Test results reported in ChEMBL document CHEMBL5058577, “EUbOPEN Chemogenomics Library 2 (Multiplex)” (2022).

System: HEK-293T
Assay: Multiplex assay against HEK293T
Assay type: toxicity, cell-based
Conditions: human
How it was run: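 With compound added, live cells were imaged on a CQ1 microscope at 37°C and 5% CO2; staining with Hoechst33342, BioTracker Green Microtubule Cytoskeleton Dye, MitoTracker Red and Annexin V Alexa Fluor 680 had been done at seeding. The CellPathfinder machine-learning gating scheme split cells into Hoechst high-intensity objects or normal cells, normal cells into healthy, pyknosed or fragmented nuclei, and pyknosed cells into mitotic or apoptotic. The tubulin, mitochondrial-mass and membrane-permeability phenotypes are per cents of healthy-nucleus cells.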

[1] = 12 h, 1 µM, compound concentration 1 uM, replicate 1
[2] = 12 h, 1 µM, compound concentration 1 uM, replicate 2
[3] = 12 h, 10 µM, compound concentration 10 uM, replicate 1
[4] = 12 h, 10 µM, compound concentration 10 uM, replicate 2
[5] = 24 h, 1 µM, compound concentration 1 uM, replicate 1
[6] = 24 h, 1 µM, compound concentration 1 uM, replicate 2
[7] = 24 h, 10 µM, compound concentration 10 uM, replicate 1
[8] = 24 h, 10 µM, compound concentration 10 uM, replicate 2
[9] = 48 h, 1 µM, compound concentration 1 uM, replicate 1
[10] = 48 h, 1 µM, compound concentration 1 uM, replicate 2
[11] = 48 h, 10 µM, compound concentration 10 uM, replicate 1
[12] = 48 h, 10 µM, compound concentration 10 uM, replicate 2

Cc1nc2ccc(Oc3ccc(F)cc3)cc2c(=O)n1C[C@H]1CCCN(C(C)C)C1.Cl
Population Apoptotic (%) [1]: 40% | Population Fragmented Nuclei (%) [1]: 7% | Population Healthy Nuclei (%) [1]: 80% | Population Hoechst High Intensity Objects (%) [1]: 6% | Population Membrane Permeable-Phenotype (%) [1]: 0% | Population Mitochondria Different-Phenotype (%) [1]: 50% | Population Mitotic Cells (%) [1]: 60% | Population Normal (%) [1]: 93% | Population Pyknosed Nuclei (%) [1]: 11% | Population Tubulin-Different-Phenotype (%) [1]: 42% | Total Cell Count [1]: 381 | Population Apoptotic (%) [2]: 61% | Population Fragmented Nuclei (%) [2]: 5% | Population Healthy Nuclei (%) [2]: 70% | Population Hoechst High Intensity Objects (%) [2]: 27% | Population Mitochondria Different-Phenotype (%) [2]: 69% | Population Mitotic Cells (%) [2]: 38% | Population Normal (%) [2]: 72% | Population Pyknosed Nuclei (%) [2]: 24% | Population Tubulin-Different-Phenotype (%) [2]: 34% | Total Cell Count [2]: 204 | Population Apoptotic (%) [3]: 54% | Population Fragmented Nuclei (%) [3]: 7% | Population Healthy Nuclei (%) [3]: 78% | Population Hoechst High Intensity Objects (%) [3]: 17% | Population Membrane Permeable-Phenotype (%) [3]: 0% | Population Mitochondria Different-Phenotype (%) [3]: 81% | Population Mitotic Cells (%) [3]: 45% | Population Normal (%) [3]: 82% | Population Pyknosed Nuclei (%) [3]: 13% | Population Tubulin-Different-Phenotype (%) [3]: 76% | Total Cell Count [3]: 405 | Population Apoptotic (%) [4]: 61% | Population Fragmented Nuclei (%) [4]: 8% | Population Healthy Nuclei (%) [4]: 74% | Population Hoechst High Intensity Objects (%) [4]: 20% | Population Mitochondria Different-Phenotype (%) [4]: 94% | Population Mitotic Cells (%) [4]: 38% | Population Normal (%) [4]: 79% | Population Pyknosed Nuclei (%) [4]: 17% | Population Tubulin-Different-Phenotype (%) [4]: 73% | Total Cell Count [4]: 310 | Population Apoptotic (%) [5]: 31% | Population Fragmented Nuclei (%) [5]: 11% | Population Healthy Nuclei (%) [5]: 80% | Population Hoechst High Intensity Objects (%) [5]: 4% | Population Membrane Permeable-Phenotype (%) [5]: 0% | Population Mitochondria Different-Phenotype (%) [5]: 36% | Population Mitotic Cells (%) [5]: 68% | Population Normal (%) [5]: 95% | Population Pyknosed Nuclei (%) [5]: 8% | Population Tubulin-Different-Phenotype (%) [5]: 27% | Total Cell Count [5]: 553 | Population Apoptotic (%) [6]: 37% | Population Healthy Nuclei (%) [6]: 72% | Population Hoechst High Intensity Objects (%) [6]: 22% | Population Mitochondria Different-Phenotype (%) [6]: 52% | Population Mitotic Cells (%) [6]: 62% | Population Normal (%) [6]: 77% | Population Pyknosed Nuclei (%) [6]: 16% | Population Tubulin-Different-Phenotype (%) [6]: 20% | Total Cell Count [6]: 281 | Population Apoptotic (%) [7]: 49% | Population Fragmented Nuclei (%) [7]: 10% | Population Healthy Nuclei (%) [7]: 73% | Population Hoechst High Intensity Objects (%) [7]: 12% | Population Membrane Permeable-Phenotype (%) [7]: 3% | Population Mitochondria Different-Phenotype (%) [7]: 67% | Population Mitotic Cells (%) [7]: 50% | Population Normal (%) [7]: 87% | Population Pyknosed Nuclei (%) [7]: 15% | Population Tubulin-Different-Phenotype (%) [7]: 70% | Total Cell Count [7]: 525 | Population Apoptotic (%) [8]: 68% | Population Fragmented Nuclei (%) [8]: 11% | Population Healthy Nuclei (%) [8]: 75% | Population Hoechst High Intensity Objects (%) [8]: 23% | Population Membrane Permeable-Phenotype (%) [8]: 0% | Population Mitochondria Different-Phenotype (%) [8]: 88% | Population Mitotic Cells (%) [8]: 31% | Population Normal (%) [8]: 76% | Population Pyknosed Nuclei (%) [8]: 12% | Population Tubulin-Different-Phenotype (%) [8]: 68% | Total Cell Count [8]: 334 | Population Apoptotic (%) [9]: 27% | Population Fragmented Nuclei (%) [9]: 19% | Population Healthy Nuclei (%) [9]: 75% | Population Hoechst High Intensity Objects (%) [9]: 1% | Population Membrane Permeable-Phenotype (%) [9]: 1% | Population Mitochondria Different-Phenotype (%) [9]: 22% | Population Mitotic Cells (%) [9]: 72% | Population Normal (%) [9]: 98% | Population Pyknosed Nuclei (%) [9]: 5% | Population Tubulin-Different-Phenotype (%) [9]: 14% | Total Cell Count [9]: 901 | Population Apoptotic (%) [10]: 60% | Population Fragmented Nuclei (%) [10]: 13% | Population Healthy Nuclei (%) [10]: 80% | Population Hoechst High Intensity Objects (%) [10]: 7% | Population Membrane Permeable-Phenotype (%) [10]: 0% | Population Mitochondria Different-Phenotype (%) [10]: 36% | Population Mitotic Cells (%) [10]: 39% | Population Normal (%) [10]: 92% | Population Pyknosed Nuclei (%) [10]: 6% | Total Cell Count [10]: 380 | Population Apoptotic (%) [11]: 47% | Population Fragmented Nuclei (%) [11]: 15% | Population Healthy Nuclei (%) [11]: 74% | Population Hoechst High Intensity Objects (%) [11]: 11% | Population Membrane Permeable-Phenotype (%) [11]: 2% | Population Mitochondria Different-Phenotype (%) [11]: 60% | Population Mitotic Cells (%) [11]: 52% | Population Normal (%) [11]: 88% | Population Pyknosed Nuclei (%) [11]: 9% | Population Tubulin-Different-Phenotype (%) [11]: 62% | Total Cell Count [11]: 754 | Population Apoptotic (%) [12]: 67% | Population Fragmented Nuclei (%) [12]: 17% | Population Healthy Nuclei (%) [12]: 72% | Population Hoechst High Intensity Objects (%) [12]: 22% | Population Membrane Permeable-Phenotype (%) [12]: 0% | Population Mitochondria Different-Phenotype (%) [12]: 69% | Population Mitotic Cells (%) [12]: 32% | Population Normal (%) [12]: 78% | Population Tubulin-Different-Phenotype (%) [12]: 58% | Total Cell Count [12]: 459
